Assay results taken from ChEMBL document CHEMBL1155032, “Dendronpholides A-R, cembranoid diterpenes from the chinese soft coral Dendronephthya sp” (J Nat Prod, 2008).
Converted amounts (≈) assume the structure as drawn.

Assay: Cytotoxicity against human […] cells
Format: functional, cell-based
Summary of the method: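 In vitro assay on the human gastric cancer line BGC-823, one of a panel of human cancer lines. Viability was read out by the MTT method, following a previously published procedure.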
C=C1C(=O)O[C@]2(C)CC[C@@H]1C[C@H](O)/C(C)=C/C/C=C(\C)CC[C@@H]2OC(C)=O [DENDRONPHOLIDE A] showed an IC50 greater than 10 µg/mL. C=C1C(=O)O[C@]2(C)CC[C@@H]1C[C@@H](OC(C)=O)[C@@]1(C)CC[C@H](O1)[C@@](C)(O)CC[C@@H]2OC(C)=O [DENDRONPHOLIDE Q] showed an IC50 greater than 10 µg/mL. C=C(C(=O)O)[C@@H]1CC[C@@](C)(O)[C@@H]2CC[C@@](C)(O2)[C@@H](O)CC[C@](C)(O)[C@H](OC(C)=O)C1 [DENDRONPHOLIDE J] showed an IC50 of 0.2 µg/mL (≈ 0.467 µM). Work on C=C(C(=O)O)[C@@H]1CC[C@@](C)(O)[C@@H](OC(C)=O)CCC(=C)[C@@H]2CC[C@@](C)(O2)[C@H](O)C1 [DENDRONPHOLIDE R] yielded an IC50 greater than 10 µg/mL. In the case of C=C(C(=O)OC)[C@@H]1CC[C@@](C)(O)[C@@H](O)CC/C(C)=C/C/C=C(\C)[C@@H](O)C1 [DENDRONPHOLIDE C], the IC50 is reported as 0.05 µg/mL (≈ 0.136 µM). C=C(C(=O)OCC)[C@@H]1CC[C@@](C)(O)[C@@H]2CC[C@@](C)(O2)[C@@H](OC(C)=O)C/C=C(\C)[C@H](O)C1 [DENDRONPHOLIDE O] showed an IC50 greater than 10 µg/mL. In the case of C=C(C(=O)OC)[C@@H]1CC[C@@](C)(O)[C@@H]2CC[C@@](C)(O2)[C@@H](OC(C)=O)C/C=C(\C)[C@H](O)C1 [DENDRONPHOLIDE P], the IC50 is reported as greater than 10 µg/mL. With C=C(C(=O)O)[C@@H]1CC[C@@](C)(O)[C@@H]2CC[C@@](C)(O2)[C@@H](OC(C)=O)CC[C@](C)(O)[C@H](O)C1 [DENDRONPHOLIDE I] the IC50 was greater than 10 µg/mL. C=C1C(=O)O[C@]2(C)CC[C@@H]1C[C@H](O)/C(C)=C/C/C=C(\C)CC[C@@H]2O showed an IC50 greater than 10 µg/mL. For C=C1C(=O)O[C@]2(C)CC[C@@H]1C[C@@H](O)/C(C)=C/C/C=C(\C)CC[C@@H]2OC(C)=O [DENDRONPHOLIDE B], the IC50 was greater than 10 µg/mL. C=C(C(=O)O)[C@@H]1CC[C@@](C)(O)[C@@H]2CC[C@@](C)(O2)[C@@H](OC(C)=O)CC[C@](C)(OC)[C@H](O)C1 [DENDRONPHOLIDE K] showed an IC50 greater than 10 µg/mL. C=C(C(=O)OC)[C@@H]1CC[C@@](C)(O)[C@@H]2CC[C@@](C)(O2)[C@@H](OC(C)=O)CC[C@]2(C)O[C@H]2C1 [DENDRONPHOLIDE G] gave an IC50 of 0.02 µg/mL (≈ 0.0471 µM).
